From ChEMBL document CHEMBL2429759, “Anti-tumor activity evaluation of novel chrysin-organogermanium(IV) complex in MCF-7 cells” (Bioorg Med Chem Lett, 2013) come the findings set out here.

The subject of data set [1] is MCF-10A. Briefly: (§1) Growth inhibition of human MCF10A cells at 10 ug/ml by MTT assay. It is filed as cell-based. The note with it: mcf-10a.
The subject of data set [2] is MCF-10A. Briefly: (§2) Growth inhibition of human MCF10A cells at 30 ug/ml by MTT assay. The format is cell-based. The note with it: mcf-10a.
The subject of data set [3] is MCF-10A. Briefly: (§3) Growth inhibition of human MCF10A cells at 20 ug/ml by MTT assay. It is filed as cell-based. The settings on record: mcf-10a.
Data set [4] concerns MCF-10A. The data set can be described thus: Disruption of microfilament organization in human MCF10A cells at 10 ug/ml by immunofluorescence analysis relative to control. It is filed as ADME, cell-based.
Data set [5] relates to MCF-10A. Briefly: Antimigratory activity against human MCF10A cells at 10 ug/ml by wound-healing assay. It is filed as ADME, cell-based. The procedure, abridged:
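Scratch wound-healing: monolayers wounded with a p200 pipette tip, kept with or without complex; images taken at 0 and 24 h; reference lines drawn equidistant.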

Data set [6] relates to MCF-10A. The data set can be described thus: (§4) Growth inhibition of human MCF10A cells at 5 ug/ml by MTT assay. It is filed as cell-based. The note with it: mcf-10a.
Data set [7] has as its system MCF-10A. Briefly: Disruption of cell integrity in human MCF10A cells at 10 ug/ml by immunofluorescence analysis relative to control. It is filed as ADME, cell-based.
For data set [8], the system named is HepG2. Briefly: Growth inhibition of human HepG2 cells at 20 ug/ml by MTT assay. The format is functional. The note with it: read-out: GI.
The nature of data set [9]: as §1. The format is cell-based, MCF-10A. The settings on record: MCF10A cells, read-out: GI.
Data set [10] has as its system MCF7. The data set can be described thus: Growth inhibition of human MCF7 cells at 30 ug/ml by MTT assay. The note with it: read-out: GI. It is filed as functional.
Data set [11] in a line: as §2. The note with it: MCF10A cells, read-out: GI. The format is cell-based, MCF-10A.
Data set [12] has as its system MCF7. The data set can be described thus: Growth inhibition of human MCF7 cells by MTT assay. The format is functional, cell-based.
Data set [13] can be described thus: as §3. The format is cell-based, MCF-10A. The settings on record: MCF10A cells, read-out: GI.
In data set [14] the test system is HepG2. The data set can be described thus: Growth inhibition of human HepG2 cells at 5 ug/ml by MTT assay. It is filed as functional. The note with it: read-out: GI.
The test system of data set [15] is COLO 205. Briefly: Growth inhibition of human COLO205 cells by MTT assay. It is filed as functional, cell-based.
The test system of data set [16] is HepG2. The data set can be described thus: Growth inhibition of human HepG2 cells at 10 ug/ml by MTT assay. The format is functional. The note with it: read-out: GI.
For data set [17], the system named is HepG2. The data set can be described thus: Growth inhibition of human HepG2 cells by MTT assay. The format is functional, cell-based.
Data set [18] deals with MCF7. Briefly: Growth inhibition of human MCF7 cells at 10 ug/ml by MTT assay. The format is functional. The settings on record: read-out: GI.
Data set [19] deals with COLO 205. Briefly: Growth inhibition of human COLO205 cells at 10 ug/ml by MTT assay. It is filed as functional. The settings on record: read-out: GI.
Data set [20] deals with COLO 205. Briefly: Growth inhibition of human COLO205 cells at 30 ug/ml by MTT assay. The note with it: read-out: GI. It is filed as functional.
Data set [21] relates to HepG2. Briefly: Growth inhibition of human HepG2 cells at 30 ug/ml by MTT assay. It is filed as functional. The settings on record: read-out: GI.
Data set [22] can be described thus: as §4. It is filed as cell-based, MCF-10A. The note with it: MCF10A cells, read-out: GI.
The test system of data set [23] is MCF7. The data set can be described thus: Growth inhibition of human MCF7 cells at 5 ug/ml by MTT assay. It is filed as functional. The note with it: read-out: GI.
The test system of data set [24] is COLO 205. Briefly: Growth inhibition of human COLO205 cells at 5 ug/ml by MTT assay. It is filed as functional. The note with it: read-out: GI.
In data set [25] the test system is COLO 205. Briefly: Growth inhibition of human COLO205 cells at 20 ug/ml by MTT assay. The format is functional. The note with it: read-out: GI.
For data set [26], the system named is MCF7. Briefly: Growth inhibition of human MCF7 cells at 20 ug/ml by MTT assay. The format is functional. The note with it: read-out: GI.

Take “5-hydroxy-2-phenyl-7-(triphenylgermyloxy)-4H-chromen-4-one ethanol”: the “growth inhibition (GI)” value in data set [1] was determined as 12.3%; in [2] it was 27.25%; in [3], 23.67%; in data set [6] it was 4.822%. Further, the Activity entry in [4] was “Non-toxic”; in [5], “Toxic”; in data set [7], “Non-toxic”.
Take `O=c1cc(-c2ccccc2)oc2cc(O)cc(O)c12` [CHRYSIN]: the inhibition of growth at 20 µg/mL stood at 55.3% in data set [8], 56.5% in data set [25] and 86.5% in data set [26]. The inhibition at 10 ug/ml in data set [9] was found to be 14.5%. Also, the inhibition of growth at 30 µg/mL in data set [10] came to 97%; in data set [20], 65.2%; in data set [21] it was 65.1%. Moreover, in data set [11], the inhibition at 30 ug/ml was 29.6%. Further, the “growth inhibition (GI)” value in data set [12], in data set [15] and in [17] was “Dose-dependent effect” in each case. Further, the inhibition at 20 ug/ml in [13] was 21.4%. Also, the inhibition of growth at 5 µg/mL in data set [14] was 14.8%; in data set [23], 14.6%; in data set [24], 15.2%. The results for the inhibition of growth at 10 µg/mL in data set [16], in data set [18] and in data set [19] were 29.2%, 45.2% and 24.9%, respectively. For the same compound, the inhibition at 5 ug/ml in [22] was found to be 5.92%.
